# Assay results taken from ChEMBL document CHEMBL5223148, “Design, synthesis, and bioactivity evaluation of novel 1-(4-(benzylsulfonyl)-2-nitrophenyl) derivatives as potential anti-inflammatory agents against LPS-induced acute lung injury” (Bioorg Med Chem Lett, 2023).
# Calls of active or inactive are those of the source. The rule behind the calls is not given here.
# Assays:
# J774.A1 [1] = experiment: Antiinflammatory activity in mouse J774.A1 cells assessed as decrease in LPS-induced IL-6 secretion at 20 uM preincubated for 30 mins followed by LPS stimulation and measured after 24 hrs by ELISA; assay type: functional; design: scale not given: the % may be the effect or the level left; conditions: time 24.5 hrs
# Summary of the method: (§1)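 J774A.1 macrophages pretreated 30 min with 20 μM compound, DMSO as negative control. Cells then stimulated with LPS at 0.5 μg/mL for 24 h. IL-6 and TNF-α in the culture medium measured by ELISA.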
# J774.A1 [2] = experiment: Antiinflammatory activity in mouse J774.A1 cells assessed as decrease in LPS-induced TNF-alpha secretion at 20 uM preincubated for 30 mins followed by LPS stimulation and measured after 24 hrs by ELISA; assay type: functional; conditions: time 24.5 hrs; summary of the method: as §1
# J774.A1 [3] = experiment: Antiinflammatory activity in mouse J774.A1 cells assessed as decrease in LPS-induced IL-6 secretion preincubated for 30 mins followed by LPS stimulation and measured after 24 hrs by ELISA; assay type: functional, cell-based; conditions: for Activity: time 24.5 hrs
# Summary of the method: (§2)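 J774A.1 cells pretreated 30 min across a concentration range, then challenged with LPS at 0.5 μg/mL for 24 h. Secreted IL-6 or TNF-α measured in the medium by ELISA, and IC50 taken from dose–response. Mean ± SEM of 3 independent experiments.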
# J774.A1 [4] = experiment: Antiinflammatory activity in mouse J774.A1 cells assessed as decrease in LPS-induced TNF-alpha secretion preincubated for 30 mins followed by LPS stimulation and measured after 24 hrs by ELISA; assay type: functional, cell-based; conditions: for Activity: time 24.5 hrs; summary of the method: as §2
# Mus musculus [5] = experiment: Antiinflammatory activity in C57BL/6J mouse model of LPS-induced acute lung injury assessed as reduction in neutrophil count in BALF at 20 mg/kg, po administered 30 mins prior to LPS treatment and measured after 6 hrs by Wright and Giemsa staining based analysis; assay type: functional, organism-based; conditions: time 6.5 hrs
# Summary of the method: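 Oral dosing 30 min before intratracheal LPS at 5 mg/kg, with a saline sham group. BALF collected at 6 h and neutrophils counted by Wright-Giemsa staining, given relative to control. Mean ± SEM, n = 8.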
# Mus musculus [6] = experiment: Antiinflammatory activity in C57BL/6J mouse model of LPS-induced acute lung injury assessed as reduction in […] infiltration at 20 mg/kg, po administered 30 mins prior to LPS treatment and measured after 6 hrs by F4/80 antibody staining based assay; assay type: functional, organism-based; conditions: time 6.5 hrs
# Summary of the method: (§3)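 Oral pretreatment 30 min before intratracheal LPS at 5 mg/kg, with a saline sham group. Lungs taken at 6 h. Sections immunostained for F4/80 (macrophage marker) or for p-p65, counterstained with hematoxylin. Percentage of positive cells assessed.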
# Mus musculus [7] = experiment: Antiinflammatory activity in C57BL/6J mouse model of LPS-induced acute lung injury assessed as reduction in p-p65 level at 20 mg/kg, po administered 30 mins prior to LPS treatment and measured after 6 hrs by immunohistochemical analysis; assay type: functional, organism-based; conditions: time 6.5 hrs; summary of the method: as §3
# Mus musculus [8] = experiment: Antiinflammatory activity in C57BL/6J mouse model of LPS-induced acute lung injury assessed as reduction in TNF-alpha production in BALF at 20 mg/kg, po administered 30 mins prior to LPS treatment and measured after 6 hrs; assay type: functional, organism-based; conditions: time 6.5 hrs
# Summary of the method: (§4)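 Mice dosed orally 30 min before intratracheal LPS at 5 mg/kg; sham mice received a similar volume of saline. Animals sacrificed 6 h after LPS, and blood and BALF collected. TNF-α and IL-6 measured in serum and in BALF. Mean ± SEM, n = 8, compared with the LPS-only group.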
# Mus musculus [9] = experiment: Antiinflammatory activity in C57BL/6J mouse model of LPS-induced acute lung injury assessed as reduction in IL-6 production in BALF at 20 mg/kg, po administered 30 mins prior to LPS treatment and measured after 6 hrs; assay type: functional, organism-based; conditions: time 6.5 hrs; summary of the method: as §4
# Mus musculus [10] = experiment: Antiinflammatory activity in C57BL/6J mouse model of LPS-induced acute lung injury assessed as reduction in TNF-alpha production in serum at 20 mg/kg, po administered 30 mins prior to LPS treatment and measured after 6 hrs; assay type: functional, organism-based; conditions: time 6.5 hrs; summary of the method: as §4
# Mus musculus [11] = experiment: Antiinflammatory activity in C57BL/6J mouse model of LPS-induced acute lung injury assessed as reduction in IL-6 production in serum at 20 mg/kg, po administered 30 mins prior to LPS treatment and measured after 6 hrs; assay type: functional, organism-based; conditions: time 6.5 hrs; summary of the method: as §4
# Mus musculus [12] = experiment: Antiinflammatory activity in C57BL/6J mouse model of LPS-induced acute lung injury assessed as reduction in alveolar septa thickness at 20 mg/kg, po administered 30 mins prior to LPS treatment and measured after 6 hrs by H and E staining based assay; assay type: functional, organism-based; conditions: time 6.5 hrs
# Summary of the method: (§5)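 Oral pretreatment 30 min before intratracheal LPS at 5 mg/kg, with a saline sham group. Lungs harvested 6 h later. H&E-stained sections scored for alveolar septal thickness, pulmonary congestion, inflammatory infiltration and tissue destruction.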
# Mus musculus [13] = experiment: Antiinflammatory activity in C57BL/6J mouse model of LPS-induced acute lung injury assessed as reduction in pulmonary congestion at 20 mg/kg, po administered 30 mins prior to LPS treatment and measured after 6 hrs by H and E staining based assay; assay type: functional, organism-based; conditions: time 6.5 hrs; summary of the method: as §5
# Mus musculus [14] = experiment: Antiinflammatory activity in C57BL/6J mouse model of LPS-induced acute lung injury assessed as reduction in inflammatory infiltration at 20 mg/kg, po administered 30 mins prior to LPS treatment and measured after 6 hrs by H and E staining based assay; assay type: functional, organism-based; conditions: time 6.5 hrs; summary of the method: as §5
# Mus musculus [15] = experiment: Antiinflammatory activity in C57BL/6J mouse model of LPS-induced acute lung injury assessed as reduction in tissue destruction at 20 mg/kg, po administered 30 mins prior to LPS treatment and measured after 6 hrs by H and E staining based assay; assay type: functional, organism-based; conditions: time 6.5 hrs; summary of the method: as §5
SMILES,Activity (J774.A1 [1]),Activity (J774.A1 [2]),further results
CCN1CCN(c2ccc(S(=O)(=O)Cc3ccc(C)cc3)cc2[N+](=O)[O-])CC1,52.95%,inactive,–
Cc1ccc(CS(=O)(=O)c2ccc(N3CCN(c4ccc([N+](=O)[O-])cc4)CC3)c([N+](=O)[O-])c2)cc1,inactive,inactive,–
COc1cccc(CS(=O)(=O)c2ccc(N3CCN(Cc4cccc([N+](=O)[O-])c4)CC3)c([N+](=O)[O-])c2)c1,41.95%,inactive,–
COCCN1CCN(c2ccc(S(=O)(=O)Cc3ccc(C)cc3)cc2[N+](=O)[O-])CC1,2.98%,inactive,–
O=[N+]([O-])c1ccc(N2CCN(c3ccc(S(=O)(=O)Cc4cccc(F)c4)cc3[N+](=O)[O-])CC2)cc1,68.87%,12.18%,IC50 (J774.A1 [3]): 6.01 µM; Activity (J774.A1 [3]): Dose-Dependent Effect; IC50 (J774.A1 [4]): 23.4 µM; Activity (J774.A1 [4]): Active
COCCN1CCN(c2ccc(S(=O)(=O)Cc3ccccc3)cc2[N+](=O)[O-])CC1,inactive,inactive,–
C[C@@H]1C[C@H]2[C@@H]3CCC4=CC(=O)C=C[C@]4(C)[C@@]3(F)[C@@H](O)C[C@]2(C)[C@@]1(O)C(=O)CO,–,–,Activity (Mus musculus [5]): Active; Activity (Mus musculus [6]): Active; Activity (Mus musculus [7]): Active
CN(C)CCS(=O)(=O)Cc1ccc(Br)cc1,79.61%,inactive,–
O=[N+]([O-])c1ccc(N2CCN(c3ccc(S(=O)(=O)Cc4ccc(F)cc4)cc3[N+](=O)[O-])CC2)cc1,62.47%,18.6%,–
COc1cccc(CS(=O)(=O)c2ccc(N3CCN(C(C)=O)CC3)c([N+](=O)[O-])c2)c1,5.7%,inactive,–
CCN1CCN(c2ccc(S(=O)(=O)Cc3ccccc3)cc2[N+](=O)[O-])CC1,21.24%,inactive,–
CCN1CCN(c2ccc(S(=O)(=O)Cc3ccc(F)cc3)cc2[N+](=O)[O-])CC1,31.39%,inactive,–
CN(C)c1ccc(S(=O)(=O)Cc2ccccc2)cc1[N+](=O)[O-],inactive,inactive,–
COCCN1CCN(c2ccc(S(=O)(=O)Cc3cccc(OC)c3)cc2[N+](=O)[O-])CC1,inactive,inactive,–
CC(=O)N1CCN(c2ccc(S(=O)(=O)Cc3ccc(C)cc3)cc2[N+](=O)[O-])CC1,16.83%,inactive,–
COc1cccc(CS(=O)(=O)c2ccc(N3CCN(CCO)CC3)c([N+](=O)[O-])c2)c1,15.23%,inactive,–
O=[N+]([O-])c1ccc(N2CCN(c3ccc(S(=O)(=O)Cc4ccccc4)cc3[N+](=O)[O-])CC2)cc1,51.52%,inactive,–
O=[N+]([O-])c1cccc(CN2CCN(c3ccc(S(=O)(=O)Cc4ccccc4)cc3[N+](=O)[O-])CC2)c1,57.27%,inactive,–
CC(=O)N1CCN(c2ccc(S(=O)(=O)Cc3ccc(F)cc3)cc2[N+](=O)[O-])CC1,33.81%,10.99%,–

SMILES,Activity (J774.A1 [1]),Activity (J774.A1 [2]),further results
COc1cccc(CS(=O)(=O)c2ccc(N3CCNCC3)c([N+](=O)[O-])c2)c1,18.18%,inactive,–
COCCN1CCN(c2ccc(S(=O)(=O)Cc3ccc(F)cc3)cc2[N+](=O)[O-])CC1,12.89%,inactive,–
CCN1CCN(c2ccc(S(=O)(=O)Cc3cccc(F)c3)cc2[N+](=O)[O-])CC1,58.89%,24.43%,–
COc1cccc(CS(=O)(=O)c2ccc(N(C)C)c([N+](=O)[O-])c2)c1,8.62%,inactive,–
CC(=O)N1CCN(c2ccc(S(=O)(=O)Cc3ccccc3)cc2[N+](=O)[O-])CC1,40.41%,19.12%,–
COCCN1CCN(c2ccc(S(=O)(=O)Cc3cccc(F)c3)cc2[N+](=O)[O-])CC1,0.29%,inactive,–
O=[N+]([O-])c1cccc(CN2CCN(c3ccc(S(=O)(=O)Cc4ccc(F)cc4)cc3[N+](=O)[O-])CC2)c1,59.52%,27.46%,–
Cc1ccc(CS(=O)(=O)c2ccc(N3CCN(CCO)CC3)c([N+](=O)[O-])c2)cc1,inactive,inactive,–
O=[N+]([O-])c1cc(S(=O)(=O)Cc2ccc(F)cc2)ccc1N1CCN(CCO)CC1,54.2%,29.96%,–
CN(C)c1ccc(S(=O)(=O)Cc2cccc(F)c2)cc1[N+](=O)[O-],inactive,inactive,–
O=[N+]([O-])c1cc(S(=O)(=O)Cc2cccc(F)c2)ccc1N1CCN(CCO)CC1,4.55%,inactive,–
O=[N+]([O-])c1ccc(CN2CCN(c3ccc(S(=O)(=O)Cc4ccc(F)cc4)cc3[N+](=O)[O-])CC2)cc1,71.54%,26.45%,Activity (J774.A1 [3]): inactive; Activity (J774.A1 [4]): inactive
CN(C)c1ccc(S(=O)(=O)Cc2ccc(F)cc2)cc1[N+](=O)[O-],inactive,inactive,–
CCN1CCN(c2ccc(S(=O)(=O)Cc3cccc(OC)c3)cc2[N+](=O)[O-])CC1,63.29%,33.13%,IC50 (J774.A1 [3]): 5.66 µM; Activity (J774.A1 [3]): Dose-Dependent Effect; IC50 (J774.A1 [4]): 19.6 µM; Activity (J774.A1 [4]): Active; Activity (Mus musculus [5]): Active; Activity (Mus musculus [8]): Active; Activity (Mus musculus [9]): Active; Activity (Mus musculus [10]): Active; Activity (Mus musculus [11]): Active; Activity (Mus musculus [12]): Active; Activity (Mus musculus [13]): Active; Activity (Mus musculus [14]): Active; Activity (Mus musculus [15]): Active; Activity (Mus musculus [6]): Active; Activity (Mus musculus [7]): Active
O=[N+]([O-])c1cc(S(=O)(=O)Cc2ccccc2)ccc1N1CCN(CCO)CC1,56.59%,29.04%,–
COc1cccc(CS(=O)(=O)c2ccc(N3CCN(c4ccc([N+](=O)[O-])cc4)CC3)c([N+](=O)[O-])c2)c1,66.21%,inactive,–
O=[N+]([O-])c1cccc(CN2CCN(c3ccc(S(=O)(=O)Cc4cccc(F)c4)cc3[N+](=O)[O-])CC2)c1,59.44%,22.51%,–
CN1CCN(c2ccc(S(=O)(=O)Cc3ccccc3)cc2[N+](=O)[O-])CC1,53.04%,16.86%,–
CC(=O)N1CCN(c2ccc(S(=O)(=O)Cc3cccc(F)c3)cc2[N+](=O)[O-])CC1,62.38%,36.28%,IC50 (J774.A1 [3]): 14.7 µM; Activity (J774.A1 [3]): Dose-Dependent Effect; IC50 (J774.A1 [4]): 28.9 µM; Activity (J774.A1 [4]): Active
